Test results from ChEMBL document CHEMBL3286302, “Design, synthesis and biological evaluation of small molecular polyphenols as entry inhibitors against H(5)N(1)” (Bioorg Med Chem Lett, 2014).
Activity calls are given as the source filed them. The calls are words filed in the database; no cut-off is given here.

Tests used:
[1] = Cytotoxicity against MDCK cells after 72 hrs by MTT assay; format: cell-based, Canis lupus familiaris; conditions: dog
Outline: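 Uninfected MDCK cells were assayed by MTT. CC50 is the concentration causing 50% cell death. Values are the average of three separate experiments.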

[2] = Selectivity index, ratio of CC50 for MDCK cells to IC50 for Influenza A virus (A/Vietnam/1194/2004(H5N1)); format: functional
[3] = Antiviral activity against Influenza A virus (A/Vietnam/1194/2004(H5N1)) infected in MDCK cells assessed as inhibition of viral replication after 2 to 3 days by crystal violet staining-based plaque reduction assay; format: functional, cell-based
[4] = biological target: Neuraminidase (Influenza A virus) (UniProt B4URF0); test: Inhibition of Influenza A virus H5N1 neuraminidase up to 20 ug/ml by fluorescence spectrophotometric analysis
Sequence of Neuraminidase (Influenza A virus) (B4URF0 as listed by the source): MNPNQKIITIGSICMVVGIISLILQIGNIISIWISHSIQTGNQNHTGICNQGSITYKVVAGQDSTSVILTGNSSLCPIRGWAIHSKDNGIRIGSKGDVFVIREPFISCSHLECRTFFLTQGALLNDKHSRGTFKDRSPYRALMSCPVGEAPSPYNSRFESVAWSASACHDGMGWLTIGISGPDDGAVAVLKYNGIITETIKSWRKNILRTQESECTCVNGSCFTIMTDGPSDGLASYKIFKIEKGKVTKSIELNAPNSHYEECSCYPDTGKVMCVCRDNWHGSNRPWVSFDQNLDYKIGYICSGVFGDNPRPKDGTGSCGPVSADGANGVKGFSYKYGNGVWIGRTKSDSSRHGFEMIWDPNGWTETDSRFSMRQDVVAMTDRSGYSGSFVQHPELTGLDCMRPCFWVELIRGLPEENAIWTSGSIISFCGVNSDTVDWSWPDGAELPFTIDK

cells [5] = format: functional, Influenza A virus (A/Vietnam/1194/2004(H5N1)); conditions: Influenza A virus, MDCK, 2 h
Influenza A virus = test: Inhibition of Influenza A virus H5N1 hemagglutinin adsorption to chicken RBC at 100 ug/ml by two-fold dilution method
Outline: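 Hemagglutination inhibition assay using H5 standard antigen and antiserum. Compounds were tested in serial 2-fold dilutions from 100 to 0.098 µg/ml.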

cells [6] = format: functional, Influenza A virus (A/Vietnam/1194/2004(H5N1)); conditions: Influenza A virus, MDCK, 2 h; remark: listed apart in the source

SMILES | CC50 at 72 h [1] [µM] | Ratio CC50/IC50 [2] | IC50 [3] [µM] | inhibition [4] | inhibition at 30 µM (cells [5]) [%] | inhibition (Influenza A virus) | inhibition at 30 µM (cells [6]) [%]
COC(=O)[C@H](CC(C)C)NC(=O)Cc1ccc(O)c(O)c1 | > 183 | >4.38 | 41.8 | – | – | – | –
COC(=O)c1ccc(OC)c(OC)c1 [VERATRIC ACID METHYL ESTER] | > 170 | – | – | – | – | – | –
CC(=O)N[C@H]1[C@H]([C@H](O)[C@H](O)CO)OC(C(=O)O)=C[C@@H]1NC(=N)N [ZANAMIVIR] | > 100 | >113.64 | 0.88 | – | – | – | –
COC(=O)Cc1ccc(O)c(O)c1 | > 170 | >8.7 | 19.5 | – | – | – | –
CC(C)OC(=O)CCc1ccc(O)c(O)c1 | > 198 | >10.16 | 19.5 | – | – | – | –
CCOC(=O)Cc1ccc(O)c(O)c1 | > 159 | >9.41 | 16.9 | – | – | – | –
COC(=O)[C@H](CC(C)C)NC(=O)c1ccc(O)c(O)c1 | > 119 | >5.33 | 22.2 | inactive | 20 | inactive | > 50
COC(=O)[C@H](Cc1ccccc1)NC(=O)Cc1ccc(O)c(O)c1 | > 170 | – | – | – | – | – | –
COC(=O)Cc1ccc(OC)c(OC)c1 | > 159 | – | – | – | – | – | –
COC(=O)[C@H](Cc1ccccc1)NC(=O)c1ccc(O)c(O)c1 | > 106 | – | – | – | – | – | –
CC(C)OC(=O)c1ccc(O)c(O)c1 | > 159 | >10.65 | 14.9 | inactive | 20 | inactive | > 50
OCc1ccc(O)c(O)c1 | > 143 | >80.15 | 1.78 | inactive | 20 | inactive | 100
COC(=O)CCc1ccc(OC)c(OC)c1 | > 149 | – | – | – | – | – | –
NC12CC3CC(CC(C3)C1)C2 [AMANTADINE] | 219 | 20.27 | 10.8 | – | – | – | –
COC(=O)c1ccc(O)c(O)c1 [METHYL PROTOCATECHUATE] | > 183 | >10.02 | 18.3 | – | – | – | –
CCOC(=O)CCc1ccc(O)c(O)c1 | > 216 | >10.08 | 21.5 | – | – | – | –
COC(=O)CCc1ccc(O)c(O)c1 | > 238 | >10.01 | 23.8 | – | – | – | –
CCOC(=O)c1ccc(O)c(O)c1 | > 170 | >10.55 | 16.1 | – | – | – | –
CC(C)OC(=O)Cc1ccc(O)c(O)c1 | > 149 | >9.77 | 15.2 | – | – | – | –
